Measurements as given in ChEMBL document CHEMBL3217512, “Indole/triazole conjugates are selective inhibitors and inducers of bacterial biofilms” (Medchemcomm, 2013).

Assays:
Escherichia coli [1] = assay: Reversal of N-(2-(4-(((3aR,8aR)-1,2,3,3a,8,8a-hexahydropyrrolo[2,3-b]indol-3a-yl)methyl)-1H-1,2,3-triazol-1-yl)ethyl)-4-hexylbenzamide-induced biofilm inhibition in Escherichia coli K-12 ER2718 at PC75 relative to control; type: functional; set-up: scale not given: the % may be the effect or the level left
Outline: (§1)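 E. coli static crystal violet biofilm assay. The inducer was added at its PC25, PC50 or PC75 concentration together with the reference inhibitor at a fixed concentration. Reversal was taken as the reduction in the inhibitor's anti-biofilm activity.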

Escherichia coli [2] = assay: Antimicrobial activity against Escherichia coli K-12 ER2718 assessed as effect on planktonic growth at IC50 after 2 to 24 hrs; type: organism-based
Escherichia coli [3] = assay: Antimicrobial activity against Escherichia coli K-12 ER2718 assessed as effect on planktonic growth at PC50 after 2 to 24 hrs; type: organism-based
Acinetobacter baumannii [4] = assay: Antimicrobial activity against Acinetobacter baumannii 19606 assessed as effect on planktonic growth at IC50 after 2 to 24 hrs; set-up: species or system ATCC 19606
Escherichia coli [5] = assay: Reversal of N-(2-(4-(((3aR,8aR)-1,2,3,3a,8,8a-hexahydropyrrolo[2,3-b]indol-3a-yl)methyl)-1H-1,2,3-triazol-1-yl)ethyl)-4-hexylbenzamide-induced biofilm inhibition in Escherichia coli K-12 ER2718 at PC25 relative to control; type: functional; set-up: scale not given: the % may be the effect or the level left; outline: as §1
Escherichia coli [6] = assay: Antimicrobial activity against Escherichia coli K-12 ER2718 assessed as effect on planktonic growth at PC25 after 2 to 24 hrs; type: organism-based
Acinetobacter baumannii [7] = assay: Inhibition of biofilm formation in Acinetobacter baumannii 19606 at 150 uM after 24 hrs by crystal violet staining-based assay relative to control; type: functional; details: ATCC 19606 = CIP 70.34 = JCM 6841, 24 h
Staphylococcus aureus [8] = assay: Antimicrobial activity against methicillin-resistant Staphylococcus aureus BAA 44 assessed as effect on planktonic growth at IC50 after 2 to 24 hrs by colony count method; type: organism-based; details: in vivo
Escherichia coli [9] = assay: Antimicrobial activity against Escherichia coli K-12 ER2718 assessed as effect on planktonic growth at PC25 after 2 to 24 hrs by colony count method; type: organism-based
Staphylococcus aureus [10] = assay: Inhibition of biofilm formation in Staphylococcus aureus 29213 after 24 hrs by crystal violet staining-based assay; type: functional, organism-based; details: Staphylococcus aureus, 29213, 24 h
Outline: (§2)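 Compounds active in the 150 μM screen were taken into dose-response studies under static conditions with a crystal violet read-out. IC50 is the concentration that inhibits 50% of biofilm growth relative to an untreated control.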

Escherichia coli [11] = assay: Induction of biofilm formation in Escherichia coli K-12 ER2718 assessed as concentration required for 75% promotion of biofilm formation after 24 hrs by crystal violet staining-based assay; type: functional
Outline: (§3)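 For strong inducers of E. coli biofilm, dose-response curves were run in the static crystal violet assay. PC25, PC50 and PC75 are the concentrations promoting biofilm formation by 25%, 50% and 75%.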

Escherichia coli [12] = assay: Reversal of N-(2-(4-(((3aR,8aR)-1,2,3,3a,8,8a-hexahydropyrrolo[2,3-b]indol-3a-yl)methyl)-1H-1,2,3-triazol-1-yl)ethyl)-4-hexylbenzamide-induced biofilm inhibition in Escherichia coli K-12 ER2718 at PC50 relative to control; type: functional; set-up: scale not given: the % may be the effect or the level left; outline: as §1
Escherichia coli [13] = assay: Antimicrobial activity against Escherichia coli K-12 ER2718 assessed as effect on planktonic growth at PC75 in presence of N-(2-(4-(((3aR,8aR)-1,2,3,3a,8,8a-hexahydropyrrolo[2,3-b]indol-3a-yl)methyl)-1H-1,2,3-triazol-1-yl)ethyl)-4-hexylbenzamide; type: organism-based; details: in vivo
Escherichia coli [14] = assay: Induction of biofilm formation in Escherichia coli K-12 ER2718 assessed as concentration required for 50% promotion of biofilm formation after 24 hrs by crystal violet staining-based assay; type: functional; outline: as §3
Escherichia coli [15] = assay: Antimicrobial activity against Escherichia coli K-12 ER2718 assessed as effect on planktonic growth at 50 uM after 2 to 24 hrs; type: organism-based
Outline: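 Growth curve analysis of planktonic bacteria with each biofilm inducer at 50 μM, used to assess toxicity.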

Escherichia coli [16] = assay: Induction of biofilm formation in Escherichia coli K-12 ER2718 at 50 uM after 24 hrs by crystal violet staining-based assay relative to control; type: functional
Outline: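 Static biofilm assay with compounds at 50 μM and crystal violet read-out, relative to an untreated control. Compounds increasing biofilm by less than 50% were called inducers, and by more than 50% strong inducers.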

Escherichia coli [17] = assay: Antimicrobial activity against Escherichia coli K-12 ER2718 assessed as effect on planktonic growth at PC75 after 2 to 24 hrs; type: organism-based; details: in vivo
Escherichia coli [18] = assay: Antimicrobial activity against Escherichia coli K-12 ER2718 assessed as effect on planktonic growth at PC75 after 2 to 24 hrs by colony count method; type: organism-based; details: in vivo
Acinetobacter baumannii [19] = assay: Antimicrobial activity against Acinetobacter baumannii 19606 assessed as effect on planktonic growth at IC50 after 2 to 24 hrs by colony count method; set-up: species or system ATCC 19606
Staphylococcus aureus [20] = assay: Antimicrobial activity against Staphylococcus aureus 29213 assessed as effect on planktonic growth at IC50 after 2 to 24 hrs by colony count method; type: organism-based; details: in vivo
Escherichia coli [21] = assay: Antimicrobial activity against Escherichia coli K-12 ER2718 assessed as effect on planktonic growth at IC50 after 2 to 24 hrs by colony count method; type: organism-based
Staphylococcus aureus [22] = assay: Inhibition of biofilm formation in methicillin-resistant Staphylococcus aureus BAA 44 after 24 hrs by crystal violet staining-based assay; type: functional, organism-based; details: BAA 44, 24 h
Outline: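 Static biofilm development in MRSA, read out by crystal violet staining against an untreated control. Initial screen at 150 μM. Inhibitors then went to dose-response, with IC50 taken as the concentration giving 50% inhibition of biofilm growth. Induction was judged at 50 μM: under 50% induction counted as "inducer", over 50% as "strong inducer".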

Staphylococcus aureus [23] = assay: Antimicrobial activity against methicillin-resistant Staphylococcus aureus BAA 44 assessed as effect on planktonic growth at IC50 after 2 to 24 hrs; type: organism-based; details: in vivo
Staphylococcus aureus [24] = assay: Antimicrobial activity against Staphylococcus aureus 29213 assessed as effect on planktonic growth at IC50 after 2 to 24 hrs; type: organism-based; details: in vivo
Escherichia coli [25] = assay: Antimicrobial activity against Escherichia coli K-12 ER2718 assessed as effect on planktonic growth at PC25 in presence of N-(2-(4-(((3aR,8aR)-1,2,3,3a,8,8a-hexahydropyrrolo[2,3-b]indol-3a-yl)methyl)-1H-1,2,3-triazol-1-yl)ethyl)-4-hexylbenzamide; type: organism-based
Escherichia coli [26] = assay: Antimicrobial activity against Escherichia coli K-12 ER2718 assessed as effect on planktonic growth at PC50 after 2 to 24 hrs by colony count method; type: organism-based; details: in vivo
Escherichia coli [27] = assay: Reversal of N-(2-(4-(((3aR,8aR)-1,2,3,3a,8,8a-hexahydropyrrolo[2,3-b]indol-3a-yl)methyl)-1H-1,2,3-triazol-1-yl)ethyl)-4-hexylbenzamide-induced biofilm inhibition in Escherichia coli K-12 ER2718; type: functional, organism-based; outline: as §1
Escherichia coli [28] = assay: Antimicrobial activity against Escherichia coli K-12 ER2718 assessed as effect on planktonic growth at PC50 in presence of N-(2-(4-(((3aR,8aR)-1,2,3,3a,8,8a-hexahydropyrrolo[2,3-b]indol-3a-yl)methyl)-1H-1,2,3-triazol-1-yl)ethyl)-4-hexylbenzamide; type: organism-based; details: in vivo
Escherichia coli [29] = assay: Induction of biofilm formation in Escherichia coli K-12 ER2718 assessed as concentration required for 25% promotion of biofilm formation after 24 hrs by crystal violet staining-based assay; type: functional; outline: as §3
Escherichia coli [30] = assay: Inhibition of biofilm formation in Escherichia coli K-12 ER2718 after 24 hrs by crystal violet staining-based assay; type: functional, organism-based; details: K-12 ER2718, 24 h; outline: as §2

## CCCCCCc1ccc(C(=O)NCCn2cc(Cc3c[nH]c4ccccc34)nn2)cc1
Escherichia coli [1]
  Activity: 87%
Escherichia coli [2]
  Activity: Non-toxic
Escherichia coli [3]
  Activity: Non-toxic
Acinetobacter baumannii [4]
  Activity: Non-toxic
Escherichia coli [5]
  Activity: 7.7%
Escherichia coli [6]
  Activity: Non-toxic
Acinetobacter baumannii [7]
  inhibition at 150 µM: 25%
Staphylococcus aureus [8]
  Activity: Non-toxic
Escherichia coli [9]
  Activity: Non-toxic
Staphylococcus aureus [10]
  IC50: 174 µM
Escherichia coli [11]
  Activity: 160.7 µM
Escherichia coli [12]
  Activity: 47%
Escherichia coli [13]
  Activity: Non-toxic
Escherichia coli [14]
  Activity: 82.6 µM
Escherichia coli [15]
  Activity: Non-toxic
Escherichia coli [16]
  Activity: >50%
Escherichia coli [17]
  Activity: Non-toxic
Escherichia coli [18]
  Activity: Non-toxic
Acinetobacter baumannii [19]
  Activity: Non-toxic
Staphylococcus aureus [20]
  Activity: Non-toxic
Escherichia coli [21]
  Activity: Non-toxic
Staphylococcus aureus [22]
  IC50: 313 µM
Staphylococcus aureus [23]
  Activity: Non-toxic
Staphylococcus aureus [24]
  Activity: Non-toxic
Escherichia coli [25]
  Activity: Non-toxic
Escherichia coli [26]
  Activity: Non-toxic
Escherichia coli [27]
  Activity: Dose-dependent effect
Escherichia coli [28]
  Activity: Non-toxic
Escherichia coli [29]
  Activity: 47.8 µM

## CCCCCCc1ccc(C(=O)NCCn2cc(C[C@@]34CCN[C@@H]3Nc3ccccc34)nn2)cc1
Escherichia coli [30]
  IC50: 100 µM
Staphylococcus aureus [10]
  IC50: 12.5 µM
Staphylococcus aureus [22]
  IC50: 3.4 µM
